Experimental data reported in PubChem BioAssay.
Records with an inconclusive call do not appear.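 Rule for the calls, unless noted: active = RAM network inhibition above 8.4% in each of two replicates, 3 SD over the compound average; inconclusive = above 8.4% inhibition in only one replicate; inactive = 8.4% inhibition or less in each replicate.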

Experiments:
[1] = S. cerevisiae growth inhibition in permissive medium (OD615), pilot counter-assay for S. cerevisiae lifespan shortening project, permissive growth control (AID 705;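 active = growth inhibition above 25% in both replicates, a cutoff set 3 SD above the mean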); settings: OD615, 24 h, at 10 µM, active compounds read high
Outline: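 Material: engineered DeaD yeast; Compound: one dose 10 µM, DMSO 0.25% final; Detection: absorbance (optical density) at 615 nm; Buffer or medium: permissive raffinose/galactose medium; Timing: 24 h exposure, 30 °C.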

[2] = S. cerevisiae growth inhibition in restrictive medium, OD615, pilot screen, restrictive growth control, yeast lifespan reduction project (AID 706;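 active = growth inhibition above a set limit, 3 SD over mean compound inhibition, in both replicates, cut at about 43% in these data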;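 note: modified DeaD lifespan yeast strain shifted to restrictive glucose medium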); settings: OD615, 48 h, at 10 µM, active compounds read high
Outline: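 Buffer or medium: restrictive glucose medium (CSMM-D); test system: modified S. cerevisiae; doses: single dose of 10 µM compound final, 0.25% DMSO; schedule: 48 h compound exposure at 30 °C; detection: absorbance (optical density) measured at 615 nm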

[3] = doxorubicin toxicity protection in MRP-1 cells – H69AR cells, CellTiter-Glo, duplicate, MRP-1 activator project, pilot screen (AID 807;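 active = viability increase at or above a cutoff of the median across tested compounds plus 3 SD, cut at about 8.5% in these data, passing the limit was not always enough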;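 note: compound pretreatment 18-22 h then 72 h combined with doxorubicin; 0% = doxorubicin alone and 100% = vehicle without doxorubicin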); settings: H69AR viability with doxorubicin, CellTiter-Glo luminescence; at 10 µM; active compounds read high
[4] = viability of HCT116 without oncogenic beta-catenin – human colon tumor cells, pilot screen (AID 823;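 active = cell viability at or below a set limit in both duplicate runs, the limit being the all-compound median minus 4 SD, cut at about 23% in these data, passing the limit was not always enough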;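 note: 0% = wells killed by 20 µM Hyamine and 100% = untreated DMSO cell wells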); settings: HCT116 beta-catenin knockout viability, CellTiter-Glo, 60 h; at 10 µM; active compounds read low
[5] = viability of PTEN-null HCT116 cells – cell-based, HCT116 clonal line, CellTiter-Glo, pilot screen (AID 824;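 active = viability at or below 27.92% in each of two runs, the all-compound median minus 4 SD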;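 note: 0% = 20 µM Hyamine control and 100% = vehicle cell control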); settings: HCT116 PTEN-deleted viability, 60 h, at 10 µM, active compounds read low
[6] = RAM pathway blockade in budding yeast – dse1pr::URA3 reporter, 5-FOA selection, pilot screen (AID 869;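 active = inhibition over a set limit, the all-compound mean plus 3 SD, in both replicate runs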;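 note: 0% = DMSO wells with no growth and 100% = 10 µM 1-NA-PP1 with full growth; RAM network block rescues cells from 5-FOA so hits raise OD615 growth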); settings: S. cerevisiae dse1pr::URA3 5-FOA growth, OD615, 2 d, at 10 µM, active compounds read high
[7] = RAM signaling pathway blockade in yeast – S. cerevisiae, Pdr1DBD-CYC8 efflux-inhibited sensitized strain, primary screen (AID 1298);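 note: 0% = DMSO untreated cells without growth and 100% = 10 µM 1-NA-PP1 full growth; higher means more yeast growth rescued from 5-FOA killing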; settings: S. cerevisiae cbk1-as DSE1-URA3 strain, 5-FOA growth OD615, 2 d; at 50 µM; active compounds read high

CCOC(=O)C1CCN(/C=C2/C(=O)NC(=O)N(c3ccc(OCC)cc3)C2=O)CC1
inactive: growth inhibition [1] -11.5% | growth inhibition [2] -20.2% | viability increase [3] 1.62% | viability [4] 98% | viability [5] 97.5% | inhibition [6] 1.87% | RAM network inhibition [7] 1.16%

CCOc1ccc(-n2c(O)c(C=Nc3ccc(N4CCOCC4)cc3)c(=O)[nH]c2=O)cc1
inactive: growth inhibition [1] -8.12% | growth inhibition [2] -10.6% | viability increase [3] -3.19% | viability [4] 97.8% | viability [5] 103% | inhibition [6] 0.445% | RAM network inhibition [7] 5.35%

COP(=S)(OC)SCN1C(=O)c2ccccc2C1=O
inactive: growth inhibition [1] 14% | growth inhibition [2] 26.2% | viability increase [3] -4.23% | viability [4] 94.2% | viability [5] 84.9% | inhibition [6] 1.48% | RAM network inhibition [7] 3.76%

O=C1CCCC2=C1C(c1cccnc1)Nc1ccccc1N2 (stereo unspecified)
inactive: growth inhibition [1] -12.3% | growth inhibition [2] -2.74% | viability increase [3] -1.06% | viability [4] 90.8% | viability [5] 99.2% | inhibition [6] 1.61% | RAM network inhibition [7] 4.54%

Cc1cc(OCC(=O)OC(C)(C)C)c2c3c(c(=O)oc2c1)CCC3
inactive: growth inhibition [1] -8.29% | growth inhibition [2] -17% | viability increase [3] -2.71% | viability [4] 88.2% | viability [5] 85.6% | inhibition [6] 2.17% | RAM network inhibition [7] 5.46%

Nc1ccc(S(=O)(=O)N2CC3CC(C2)c2cccc(=O)n2C3)cc1 (stereo unspecified)
inactive: growth inhibition [1] 1.94% | growth inhibition [2] 1.35% | viability increase [3] 0.35% | viability [4] 101% | viability [5] 100% | inhibition [6] 0.13% | RAM network inhibition [7] 0.37%

CN(C)C(=O)Oc1ccc(OC(=O)N(C)C)cc1
inactive: growth inhibition [1] 1.07% | growth inhibition [2] -14.3% | viability increase [3] 0.6% | viability [4] 104% | viability [5] 99.5% | inhibition [6] 1.02% | RAM network inhibition [7] -0.32%

COc1cc(CC2C(=O)N(C)C(=O)N(C)C2=O)ccc1OCc1ccccc1
inactive: growth inhibition [1] -12.6% | growth inhibition [2] -5.52% | viability increase [3] 0.67% | viability [4] 96.9% | viability [5] 95.8% | inhibition [6] 0.87% | RAM network inhibition [7] 5.72%

O=c1c2ccccc2nc(-c2cccs2)n1-c1cnccn1
inactive: growth inhibition [1] -10.5% | growth inhibition [2] -2.03% | viability increase [3] -1.4% | viability [4] 99.7% | viability [5] 96.3% | inhibition [6] 2.33% | RAM network inhibition [7] 2.35%

CCCCCCOc1ccc(CN2CCN(CCO)CC2)cc1
inactive: growth inhibition [1] -16.7% | growth inhibition [2] 2.46% | viability increase [3] -6.03% | viability [4] 60.7% | viability [5] 75.5% | inhibition [6] 2% | RAM network inhibition [7] -1.21%

O=C1CC(=O)N(c2ccc(Cl)cc2Cl)C(=O)N1
inactive: growth inhibition [1] -10.7% | growth inhibition [2] 11.2% | viability increase [3] 0.06% | viability [4] 93.2% | viability [5] 91.2% | inhibition [6] 0.19% | RAM network inhibition [7] 1.94%

COc1cc(CN2CC3CC(C2)c2cccc(=O)n2C3)cc(OC)c1OC (stereo unspecified)
inactive: growth inhibition [1] -11.8% | growth inhibition [2] -4.6% | viability increase [3] -2.25% | viability [4] 104% | viability [5] 109% | inhibition [6] 2.42% | RAM network inhibition [7] 0.85%

CCCCCP(=O)(O)c1ccccc1
inactive: growth inhibition [1] -5.12% | growth inhibition [2] -13.1% | viability increase [3] -1.16% | viability [4] 95.2% | viability [5] 103% | inhibition [6] 0.735% | RAM network inhibition [7] 2.16%

CC12CNCC(C)(CNC1)C2O (stereo unspecified)
inactive: growth inhibition [1] 7.96% | growth inhibition [2] -2.77% | viability increase [3] -0.15% | viability [4] 97.5% | viability [5] 99.8% | inhibition [6] 1.12% | RAM network inhibition [7] 2.1%

NC(=O)CN1CC(c2ccccc2)CC1=O (stereo unspecified)
inactive: growth inhibition [1] -5.56% | growth inhibition [2] -19.9% | viability increase [3] -0.3% | viability [4] 105% | viability [5] 98% | inhibition [6] 0.295% | RAM network inhibition [7] 4.63%

CC(C)CC1C(C#N)=C(N)Oc2c1c(=O)oc1ccccc21 (stereo unspecified)
inactive: growth inhibition [1] -12.7% | growth inhibition [2] -16.4% | viability increase [3] -0.17% | viability [4] 102% | viability [5] 99.8% | inhibition [6] 1.71% | RAM network inhibition [7] 8.07%

C=Cn1ccnc1P(=S)(c1ccn(C)c1)c1nccn1C=C
inactive: growth inhibition [1] -2.8% | growth inhibition [2] 18.6% | viability increase [3] 0.29% | viability [4] 100% | viability [5] 99.2% | inhibition [6] 0.94% | RAM network inhibition [7] 1.45%

COC(=O)c1ccc(CN2CCN(Cc3ccccc3)CC2)cc1
inactive: growth inhibition [1] -18.9% | growth inhibition [2] -15.9% | viability increase [3] -1.15% | viability [4] 94.5% | viability [5] 90.8% | inhibition [6] 1.31% | RAM network inhibition [7] 1.37%
